From ChEMBL document CHEMBL1135890, “Structure-activity relationships of 2'-fluoro-2',3'-unsaturated D-nucleosides as anti-HIV-1 agents” (J Med Chem, 2002)

Key:
[1] = substrate: Nc1ncnc2c1ncn2C1OC(CO)C=C1O; test: (§1) Michaelis constant was determined against mammalian Adenosine deaminase
How it was run: (§2)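 Calf intestinal mucosa adenosine deaminase (EC 3.5.4.4), 0.15–0.24 unit depending on substrate. Substrate 15–200 μM in phosphate buffer pH 7.4 at 25 °C. Deamination followed by UV absorbance at 265 nm. Each reaction medium was checked by TLC or UV to confirm the deaminated substrate was the sole product.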

[2] = substrate: Nc1ncnc2c1ncn2[C@@H]1O[C@H](CO)C=C1F; test: as §1; how it was run: as §2
[3] = substrate: Nc1ncnc2c1ncn2[C@@H]1O[C@H](CO)[C@@H](O)[C@H]1O; test: as §1; how it was run: as §2

B1: Adenosine deaminase (Homo sapiens), P00813 (protein)
chain: MAQTPAFDKPKVELHVHLDGSIKPETILYYGRRRGIALPANTAEGLLNVIGMDKPLTLPDFLAKFDYYMPAIAGCREAIKRIAYEFVEMKAKEGVVYVEVRYSPHLLANSKVEPIPWNQAEGDLTPDEVVALVGQGLQEGERDFGVKARSILCCMRHQPNWSPKVVELCKKYQQQTVVAIDLAGDETIPGSSLLPGHVQAYQEAVKSGIHRTVHAGEVGSAEVVKEAVDILKTERLGHGYHTLEDQALYNRLRQENMHFEICPWSSYLTGAWKPDTEHAVIRLKNDQANYSLNTDDPLIFKSTLDTDYQMTKRDMGFTEEEFKRLNINAAKSSFLPEDEKRELLDLLYKAYGMPPSASAGQNL
B1 showed a Km [1] of 30 µM, a Km [2] of 23 µM and a Km [3] of 5 µM.
